From publication PMC2634825 (Molecular pharmaceutics, 2009)
“Also recorded” adds a separate entry of the source.

Experiments:
[1] = Biodistribution in athymic nude mice bearing MDA-MB-435 breast cancer xenografts; assay type: in vivo; conditions: mouse; for tissue to tissue ratio at 2 h: female, athymic nu/nu, tumor and muscle, iv, total radioactivity; for tissue uptake at 0.5 h / tissue uptake at 2 h: in vivo; for tissue uptake at 0.5 h: 30 min p.i.; for tissue uptake at 2 h: 120 min p.i.
Outline: (§1)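 Female athymic nu/nu mice (4–5 weeks old) received 5 × 10⁶ cells s.c. into both mammary fat pads (MDA-MB-435) or both upper flanks (U87MG) and were used 2–4 weeks later with 0.05–0.4 g tumors. Each got ~2 μCi of HPLC-purified tracer in 0.1 mL saline i.v. via the tail vein. Four mice per time point were killed at 30, 60 and 120 min by pentobarbital overdose. Organs were weighed and γ-counted as %ID/g; T/B values are means ± SD.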

[2] = Biodistribution in athymic nude mice bearing U87MG glioma xenografts; assay type: in vivo; conditions: mouse; for tissue to tissue ratio at 0.5 h / tissue to tissue ratio at 2 h: female, athymic nu/nu, iv, total radioactivity; for tissue uptake at 0.5 h / tissue uptake at 2 h: in vivo; for tissue uptake at 0.5 h: 30 min p.i.; for tissue uptake at 2 h: 120 min p.i.
Outline: as §1

tumor-bearing mouse = experiment: Blocking experiment; assay type: in vivo, mice
Outline: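 Tumour-bearing nude mice were given ~2 μCi of the 99mTc-labelled tracer i.v. together with ~350 μg (~14 mg/kg) excess unlabelled cyclic RGD dimer. The blocker was dissolved in the dose solution at 1.75 mg/mL and filtered. Four animals were killed at 1 h p.i. by pentobarbital overdose, and organ %ID/g was compared with unblocked animals at the same time point.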

normal athymic nude mice = experiment: Metabolism study; assay type: in vivo
Outline: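 Two normal athymic nude mice per tracer each received 100–120 μCi i.v. via the tail vein. Urine was collected by manual void at 30 and 120 min, mixed with an equal volume of 20% aqueous acetonitrile, centrifuged at 8,000 rpm and filtered (0.20 μ). Feces collected at 2 h were suspended in 2 mL 20% acetonitrile, vortexed and centrifuged.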

[3] = system: athymic nude mice bearing U87MG glioma xenografts; experiment: Biodistribution in athymic nude mice bearing U87MG glioma xenografts; assay type: in vivo; conditions: over the 2 h study period
Outline: as §1

[4] = kidney uptake, MDA-MB-435 model
[5] = muscle uptake, MDA-MB-435 model
[6] = tumor uptake, MDA-MB-435 breast tumor
[7] = blood uptake (blood clearance), U87MG model

Row | SMILES | tissue to tissue ratio at 2 h [1] | tissue uptake at 0.5 h [1, 6] [%ID/g] | tissue uptake at 2 h [1, 6] [%ID/g] | tissue to tissue ratio at 0.5 h ([2]; tumor and liver) | tissue to tissue ratio at 2 h ([2]; tumor and liver) | tissue to tissue ratio at 0.5 h ([2]; tumor and whole blood) | tissue to tissue ratio at 2 h ([2]; tumor and whole blood) | tissue uptake at 0.5 h ([2]; kidney uptake, U87MG model) [%ID/g] | tissue uptake at 2 h ([2]; kidney uptake, U87MG model) [%ID/g] | tissue uptake at 0.5 h ([2]; muscle uptake, U87MG model) [%ID/g] | tissue uptake at 2 h ([2]; muscle uptake, U87MG model) [%ID/g] | tissue uptake at 0.5 h ([2]; tumor uptake, U87MG glioma) [%ID/g] | tissue uptake at 2 h ([2]; tumor uptake, U87MG glioma) [%ID/g] | also measured
1 | N=C(N)NCCC[C@@H]1NC(=O)[C@H](CCCCNC(=O)CCOCCOCCOCCOCCNC(=O)CC[C@H](NC(=O)c2ccc(NN)nc2)C(=O)NCCOCCOCCOCCOCCC(=O)NCCCC[C@@H]2NC(=O)[C@@H](Cc3ccccc3)NC(=O)[C@H](CC(=O)O)NC(=O)CNC(=O)[C@H](CCCNC(=N)N)NC2=O)NC(=O)[C@@H](Cc2ccccc2)NC(=O)[C@H](CC(=O)O)NC(=O)CNC1=O [^99mTc-2PEG4-dimer, [^99mTc(HYNIC-2PEG4-dimer)(tricine)(TPPTS)], metal not drawn] | 6.52 ± 1.72 | 5.2 ± 1.74 | 9.77 ± 2.66 | 2.59 ± 0.45 | 3.33 ± 0.64 | 9.63 ± 1.32 | 29.1 ± 8.54 | 20.8 ± 2.32 | 10.2 ± 1.37 | 2.18 ± 0.37 | 1.27 ± 0.2 | 11.2 ± 1.96 | 8.31 ± 2.31 | tissue uptake at 0.5 h [1, 4]: 14.4 ± 4.09 %ID/g; tissue uptake at 2 h [1, 4]: 13.8 ± 5.36 %ID/g; tissue uptake at 0.5 h ([1]; liver uptake, MDA-MB-435 model): 2.97 ± 0.63 %ID/g; tissue uptake at 2 h ([1]; liver uptake, MDA-MB-435 model): 3.27 ± 1.09 %ID/g; tissue uptake at 0.5 h [1, 5]: 1.76 ± 0.56 %ID/g; tissue uptake at 2 h [1, 5]: 1.51 ± 0.35 %ID/g; uptake in the blood and kidneys in the presence of E[c(RGDfK)]2 (tumor-bearing mouse; 60 min p.i., versus without blocking agent): comparable; tumor uptake on co-injection of excess E[c(RGDfK)]2 (tumor-bearing mouse; result in words): partially blocked; metabolic stability during excretion from renal and hepatobiliary routes (normal athymic nude mice; urine and feces over 2 h): high metabolic stability; also recorded: remained intact; also recorded: very high metabolic stability
2 | N=C(N)NCCC[C@@H]1NC(=O)[C@H](CCCCNC(=O)CCOCCOCCOCCOCCNC(=O)CC[C@H](NC(=O)CCOCCOCCOCCOCCNC(=O)c2ccc(NN)nc2)C(=O)NCCOCCOCCOCCOCCC(=O)NCCCC[C@@H]2NC(=O)[C@@H](Cc3ccccc3)NC(=O)[C@H](CC(=O)O)NC(=O)CNC(=O)[C@H](CCCNC(=N)N)NC2=O)NC(=O)[C@@H](Cc2ccccc2)NC(=O)[C@H](CC(=O)O)NC(=O)CNC1=O [^99mTc-3PEG4-dimer, [^99mTc(HYNIC-3PEG4-dimer)(tricine)(TPPTS)], metal not drawn] |  |  |  | 2.13 ± 0.87 | 3.49 ± 1.64 | 6.72 ± 2.88 | 48.8 ± 18.7 | 17.6 ± 0.73 | 9.89 ± 1.2 | 1.45 ± 0.2 | 1 ± 0.22 | 8.17 ± 0.68 | 9.74 ± 3.22 | tissue uptake at 0.5 h [2, 7]: 1.02 ± 0.22 %ID/g; tissue uptake at 2 h [2, 7]: 0.17 ± 0.02 %ID/g; tissue uptake at 0.5 h ([2]; liver uptake, U87MG model): 3.14 ± 0.18 %ID/g; tissue uptake at 2 h ([2]; liver uptake, U87MG model): 2.92 ± 0.77 %ID/g; tissue uptake at 2 h ([2]; tumor uptake, U87MG glioma, tumor size 0.5 g – 1.6 g or 500 – 1700 mm^3): 4 to 6 %ID/g; tissue uptake at 2 h ([2]; tumor uptake, U87MG glioma, tumor size <0.05 g or <50 mm^3): 2 to 4 %ID/g; glioma uptake relative to ^99mTc-PEG4-monomer [3]: ~3 ×; metabolism during excretion from the hepatobiliary route (normal athymic nude mice; feces at 120 min p.i.): ~ 30%; metabolic stability during excretion from the renal route (normal athymic nude mice; urine at 30 and 120 min p.i.): remained intact
3 | N=C(N)NCCC[C@@H]1NC(=O)[C@H](CCCCNC(=O)CC[C@H](NC(=O)CCOCCOCCOCCOCCNC(=O)c2ccc(NN)nc2)C(=O)NCCCC[C@@H]2NC(=O)[C@@H](Cc3ccccc3)NC(=O)[C@H](CC(=O)O)NC(=O)CNC(=O)[C@H](CCCNC(=N)N)NC2=O)NC(=O)[C@@H](Cc2ccccc2)NC(=O)[C@H](CC(=O)O)NC(=O)CNC1=O [^99mTc-PEG4-dimer, [^99mTc(HYNIC-PEG4-dimer)(tricine)(TPPTS)], metal not drawn, reference compound] | 2.91 ± 0.6 | 3.49 ± 0.62 | 3.82 ± 0.54 |  |  |  |  |  |  |  |  |  |  | 
